From ChEMBL document CHEMBL3769370, “Synthesis and SAR of 4-methyl-5-pentylbenzene-1,3-diol (MPBD), produced by Dictyostelium discoideum” (2016)
The source made the active and inactive calls. The rule behind the calls is not given here.

Columns and labels:
Assay type in all cases: functional
Bacillus subtilis [1] = assay: Antibacterial activity against Bacillus subtilis at 100 mM after 16 to 24 hrs by disk diffusion assay; conditions: for zone of inhibition at 100000 µM: read-out: DIZ
Procedure, shortened: (§1)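 Bacteria grown in Lysogeny broth (LB), spread on LB or lactose peptone (LP) agar, and plates dried 10 min. 6 mm filter-paper disks placed, five per plate, at least 3 cm apart. Each disk loaded with a 100 mM solution of compound. Incubation 16–24 h at 37 °C. Zone of clearance around each disk inspected and photographed.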

Escherichia coli [2] = assay: Antibacterial activity against Escherichia coli at 100 mM after 16 to 24 hrs by disk diffusion assay; conditions: for zone of inhibition at 100000 µM: read-out: DIZ; procedure, shortened: as §1
Escherichia coli [3] = assay: Antibacterial activity against Escherichia coli at 50 mM after 16 to 24 hrs by disk diffusion assay; conditions: read-out: DIZ
Procedure, shortened: (§2)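 Positive-control disks loaded with 50 mM ampicillin solution. Bacteria grown in LB and spread on LB or LP agar, with plates dried 10 min before disks were placed. Disks were 6 mm filter paper, five per plate spaced at least 3 cm apart. Plates held at 37 °C for 16–24 h, then the clearance zone was checked and photographed.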

Bacillus subtilis [4] = assay: Antibacterial activity against Bacillus subtilis at 50 mM after 16 to 24 hrs by disk diffusion assay; conditions: read-out: DIZ; procedure, shortened: as §2

SMILES | zone of inhibition at 100000 µM (Bacillus subtilis [1]) [mm] | zone of inhibition at 100000 µM (Escherichia coli [2]) [mm] | other results
CCCCCc1cc(O)ccc1C | 1 | 1 | 
CCCCCc1cc(O)cc(O)c1CC | 1 | 4 | 
CC1(C)S[C@@H]2[C@H](NC(=O)[C@H](N)c3ccccc3)C(=O)N2[C@H]1C(=O)O [AMPICILLIN] |  |  | zone of inhibition at 50000 µM (Escherichia coli [3]): 7 mm; zone of inhibition at 50000 µM (Bacillus subtilis [4]): 7 mm
CCCCCc1cc(O)cc(O)c1C | 1 | 5 | 
CCCCCc1cc(OC)cc(OC)c1C |  |  | Activity (Bacillus subtilis [1]): inactive; Activity (Escherichia coli [2]): inactive
CCCCCc1cc(O)cc(O)c1CCC | 4 | 4 | 
